Reference: ChEMBL document CHEMBL3098105, “7,7'-Diazaindirubin--a small molecule inhibitor of casein kinase 2 in vitro and in cells” (Bioorg Med Chem, 2014)

Tests used:
[1] = target: Fibroblast growth factor receptor 1 (Homo sapiens) (UniProt P11362); assay: Inhibition of FGF-R1 (unknown origin) assessed as residual activity at 1 uM relative to control
[2] = target: T1, Aurora kinase A (Homo sapiens) (UniProt O14965); assay: Inhibition of Aurora-A (unknown origin) assessed as residual activity at 1 uM relative to control
T1 sequence (whole entry): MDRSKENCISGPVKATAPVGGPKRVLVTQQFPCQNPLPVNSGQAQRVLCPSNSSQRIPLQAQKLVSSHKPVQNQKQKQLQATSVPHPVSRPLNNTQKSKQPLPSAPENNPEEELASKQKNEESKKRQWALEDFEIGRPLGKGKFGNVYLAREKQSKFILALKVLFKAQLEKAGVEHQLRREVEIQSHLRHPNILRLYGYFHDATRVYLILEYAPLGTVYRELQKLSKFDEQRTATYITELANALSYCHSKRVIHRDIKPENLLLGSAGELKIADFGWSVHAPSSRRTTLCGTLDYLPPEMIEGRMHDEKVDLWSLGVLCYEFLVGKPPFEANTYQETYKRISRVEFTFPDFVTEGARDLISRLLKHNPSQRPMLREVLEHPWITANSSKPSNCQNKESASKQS

IGROV-1 = assay: Antiproliferative activity against human IGROV1 cells after 3 days by sulforhodamine B assay; format: functional; conditions: IGROV-1, 72 h
Outline: (§1)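 Tested in the NCI 60 cell line panel. GI50 is the concentration giving 50% inhibition of cell growth, and values are the mean of two series of tests.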

SK-MEL-28 = assay: Antiproliferative activity against human SK-MEL-28 cells after 3 days by sulforhodamine B assay; format: functional; conditions: SK-MEL-28, 72 h; outline: as §1
MDA-MB-435 = assay: Antiproliferative activity against human MDA-MB-435 cells after 3 days by sulforhodamine B assay; format: functional; conditions: MDA-MB-435, 72 h; outline: as §1
SNB-75 = assay: Antiproliferative activity against human SNB75 cells after 3 days by sulforhodamine B assay; format: functional; conditions: SNB-75, 72 h
SW-620 = assay: Antiproliferative activity against human SW620 cells after 3 days by sulforhodamine B assay; format: functional; conditions: SW-620, 72 h
NCI-H23 = assay: Antiproliferative activity against human NCI-H23 cells after 3 days by sulforhodamine B assay; format: functional; conditions: NCI-H23, 72 h; outline: as §1
[3] = target: Serine/threonine-protein kinase SIK1 (Homo sapiens) (UniProt P57059); assay: Inhibition of human SIK assessed as residual activity at 1 uM relative to control
Sequence of Serine/threonine-protein kinase SIK1 (Homo sapiens) (P57059 whole entry): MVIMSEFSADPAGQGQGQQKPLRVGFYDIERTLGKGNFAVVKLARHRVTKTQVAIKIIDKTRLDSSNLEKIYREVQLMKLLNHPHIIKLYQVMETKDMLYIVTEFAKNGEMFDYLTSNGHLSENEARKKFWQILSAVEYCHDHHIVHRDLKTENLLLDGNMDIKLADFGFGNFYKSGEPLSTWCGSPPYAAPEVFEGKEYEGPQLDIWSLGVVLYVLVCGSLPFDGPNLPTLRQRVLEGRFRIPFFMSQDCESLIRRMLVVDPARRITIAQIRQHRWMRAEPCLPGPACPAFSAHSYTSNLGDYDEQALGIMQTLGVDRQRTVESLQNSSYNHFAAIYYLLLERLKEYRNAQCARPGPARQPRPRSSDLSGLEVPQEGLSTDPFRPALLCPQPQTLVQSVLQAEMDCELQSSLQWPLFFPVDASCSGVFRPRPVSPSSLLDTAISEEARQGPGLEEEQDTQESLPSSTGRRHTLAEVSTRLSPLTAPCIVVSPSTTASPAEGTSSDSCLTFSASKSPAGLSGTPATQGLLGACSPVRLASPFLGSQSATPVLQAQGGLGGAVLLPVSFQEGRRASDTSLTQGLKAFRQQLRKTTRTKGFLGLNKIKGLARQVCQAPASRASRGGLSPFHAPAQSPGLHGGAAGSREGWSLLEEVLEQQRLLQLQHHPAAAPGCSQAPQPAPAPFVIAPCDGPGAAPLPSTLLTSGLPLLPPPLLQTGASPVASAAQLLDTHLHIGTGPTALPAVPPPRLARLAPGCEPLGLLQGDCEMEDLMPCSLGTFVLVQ

[4] = target: Rho-associated protein kinase 2 (Homo sapiens) (UniProt O75116); assay: Inhibition of human ROCK-2 assessed as residual activity at 1 uM relative to control
SR = assay: Antiproliferative activity against human SR cells after 3 days by sulforhodamine B assay; format: functional; conditions: 72 h
[5] = target: Protein kinase C iota type (Homo sapiens) (UniProt P41743); assay: Inhibition of human PKCiota assessed as residual activity at 1 uM relative to control
[6] = target: Protein kinase C beta type (Homo sapiens) (UniProt P05771); assay: Inhibition of human PKCbeta2 assessed as residual activity at 1 uM relative to control
Sequence of Protein kinase C beta type (Homo sapiens) (P05771 2-671 limits assumed): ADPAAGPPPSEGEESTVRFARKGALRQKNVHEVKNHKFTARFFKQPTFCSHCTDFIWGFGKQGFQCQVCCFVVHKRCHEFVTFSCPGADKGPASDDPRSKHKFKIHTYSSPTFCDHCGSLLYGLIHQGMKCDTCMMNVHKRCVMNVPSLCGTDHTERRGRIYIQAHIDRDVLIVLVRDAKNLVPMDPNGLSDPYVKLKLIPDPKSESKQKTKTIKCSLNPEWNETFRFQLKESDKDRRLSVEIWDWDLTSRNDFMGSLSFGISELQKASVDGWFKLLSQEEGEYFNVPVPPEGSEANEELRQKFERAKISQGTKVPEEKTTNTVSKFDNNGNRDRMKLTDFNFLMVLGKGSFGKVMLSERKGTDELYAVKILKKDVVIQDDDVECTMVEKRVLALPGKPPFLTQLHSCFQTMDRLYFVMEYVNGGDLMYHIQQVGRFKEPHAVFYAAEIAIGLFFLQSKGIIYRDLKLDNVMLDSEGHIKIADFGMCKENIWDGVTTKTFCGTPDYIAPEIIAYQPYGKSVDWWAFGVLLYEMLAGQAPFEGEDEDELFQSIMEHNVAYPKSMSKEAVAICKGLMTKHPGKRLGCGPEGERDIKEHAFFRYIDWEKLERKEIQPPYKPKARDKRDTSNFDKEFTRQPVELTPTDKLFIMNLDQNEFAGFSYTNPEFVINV

[7] = target: Serine/threonine-protein kinase MARK2 (Homo sapiens) (UniProt Q7KZI7); assay: Inhibition of human PAR1Balpha assessed as residual activity at 1 uM relative to control
Sequence of Serine/threonine-protein kinase MARK2 (Homo sapiens) (Q7KZI7 whole entry): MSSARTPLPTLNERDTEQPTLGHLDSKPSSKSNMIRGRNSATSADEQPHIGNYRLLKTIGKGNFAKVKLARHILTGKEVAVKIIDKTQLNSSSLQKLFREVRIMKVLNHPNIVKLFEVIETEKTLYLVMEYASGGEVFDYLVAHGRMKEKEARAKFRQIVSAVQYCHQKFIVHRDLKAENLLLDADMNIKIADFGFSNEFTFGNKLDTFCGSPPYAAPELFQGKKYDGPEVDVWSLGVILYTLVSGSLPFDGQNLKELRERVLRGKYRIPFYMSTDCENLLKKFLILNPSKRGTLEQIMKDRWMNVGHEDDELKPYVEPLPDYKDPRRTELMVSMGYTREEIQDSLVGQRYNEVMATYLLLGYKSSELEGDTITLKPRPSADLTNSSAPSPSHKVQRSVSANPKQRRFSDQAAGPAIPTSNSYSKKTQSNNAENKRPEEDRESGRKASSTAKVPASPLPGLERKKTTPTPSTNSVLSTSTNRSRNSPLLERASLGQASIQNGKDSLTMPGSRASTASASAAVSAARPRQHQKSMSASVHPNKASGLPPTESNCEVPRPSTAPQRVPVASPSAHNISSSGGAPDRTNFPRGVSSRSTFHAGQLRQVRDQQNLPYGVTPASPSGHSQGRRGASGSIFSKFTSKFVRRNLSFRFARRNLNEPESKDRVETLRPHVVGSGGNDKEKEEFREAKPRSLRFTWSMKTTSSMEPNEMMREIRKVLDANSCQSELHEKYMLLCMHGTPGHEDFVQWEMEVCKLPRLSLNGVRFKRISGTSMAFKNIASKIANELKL

[8] = target: Serine/threonine-protein kinase Nek6 (Homo sapiens) (UniProt Q9HC98); assay: Inhibition of human NEK6 assessed as residual activity at 1 uM relative to control
[9] = target: Serine/threonine-protein kinase Nek3 (Homo sapiens) (UniProt P51956); assay: Inhibition of human NEK3 assessed as residual activity at 1 uM relative to control
Sequence of Serine/threonine-protein kinase Nek3 (Homo sapiens) (P51956 whole entry): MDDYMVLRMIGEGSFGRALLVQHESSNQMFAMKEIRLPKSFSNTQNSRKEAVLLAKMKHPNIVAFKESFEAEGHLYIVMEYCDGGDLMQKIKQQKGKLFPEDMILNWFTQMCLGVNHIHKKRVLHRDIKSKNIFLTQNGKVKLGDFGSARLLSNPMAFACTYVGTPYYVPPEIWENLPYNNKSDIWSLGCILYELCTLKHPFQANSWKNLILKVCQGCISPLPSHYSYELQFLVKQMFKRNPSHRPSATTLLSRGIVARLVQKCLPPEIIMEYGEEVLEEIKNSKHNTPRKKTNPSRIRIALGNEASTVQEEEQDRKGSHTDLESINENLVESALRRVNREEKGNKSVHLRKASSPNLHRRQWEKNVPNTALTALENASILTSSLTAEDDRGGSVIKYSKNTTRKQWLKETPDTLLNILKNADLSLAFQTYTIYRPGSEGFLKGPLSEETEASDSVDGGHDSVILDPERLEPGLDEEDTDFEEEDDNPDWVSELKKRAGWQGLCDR

[10] = target: Serine/threonine-protein kinase 24 (Homo sapiens) (UniProt Q9Y6E0); assay: Inhibition of human MST3 assessed as residual activity at 1 uM relative to control
[11] = target: Dual specificity mitogen-activated protein kinase kinase 7 (Homo sapiens) (UniProt O14733); assay: Inhibition of human MKK7beta assessed as residual activity at 1 uM relative to control
[12] = target: Mitogen-activated protein kinase 10 (Homo sapiens) (UniProt P53779); assay: Inhibition of human JNK3 assessed as residual activity at 1 uM relative to control
[13] = target: Interleukin-1 receptor-associated kinase 1 (Homo sapiens) (UniProt P51617); assay: Inhibition of human IRAK1 assessed as residual activity at 1 uM relative to control
[14] = target: Dual specificity protein kinase CLK3 (Homo sapiens) (UniProt P49761); assay: Inhibition of human CLK3 assessed as residual activity at 1 uM relative to control
Sequence of Dual specificity protein kinase CLK3 (Homo sapiens) (P49761 whole entry, looked up, canonical isoform): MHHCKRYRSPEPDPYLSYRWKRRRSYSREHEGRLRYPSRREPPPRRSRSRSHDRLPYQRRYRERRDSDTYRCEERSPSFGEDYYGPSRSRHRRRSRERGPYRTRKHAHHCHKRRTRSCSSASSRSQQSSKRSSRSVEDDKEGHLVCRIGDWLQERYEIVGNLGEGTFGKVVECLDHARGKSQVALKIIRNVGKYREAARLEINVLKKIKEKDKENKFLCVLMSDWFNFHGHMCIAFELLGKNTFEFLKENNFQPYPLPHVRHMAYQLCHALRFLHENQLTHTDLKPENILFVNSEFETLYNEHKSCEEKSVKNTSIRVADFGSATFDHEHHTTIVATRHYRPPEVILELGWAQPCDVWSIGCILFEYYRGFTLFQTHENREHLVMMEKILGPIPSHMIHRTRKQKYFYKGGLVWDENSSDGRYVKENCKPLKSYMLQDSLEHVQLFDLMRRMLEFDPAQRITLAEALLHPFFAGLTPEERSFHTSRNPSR

[15] = target: Casein kinase I isoform delta (Homo sapiens) (UniProt P48730); assay: Inhibition of human CK1d assessed as residual activity at 1 uM relative to control
[16] = target: Serine/threonine-protein kinase Chk2 (Homo sapiens) (UniProt O96017); assay: Inhibition of human CHK2 assessed as residual activity at 1 uM relative to control
[17] = target: CDK9/cyclin T1 (Homo sapiens) (UniProt O60563+P50750); assay: Inhibition of human CDK9/cyclin T1 assessed as residual activity at 1 uM relative to control; format: protein-complex assay
[18] = target: T2, Cyclin-dependent kinase 1/cyclin B1 (Homo sapiens) (UniProt P06493+P14635); assay: Inhibition of human CDK1/cyclinB assessed as residual activity at 1 uM relative to control; format: protein-complex assay
T2 sequence (P06493 whole entry, looked up): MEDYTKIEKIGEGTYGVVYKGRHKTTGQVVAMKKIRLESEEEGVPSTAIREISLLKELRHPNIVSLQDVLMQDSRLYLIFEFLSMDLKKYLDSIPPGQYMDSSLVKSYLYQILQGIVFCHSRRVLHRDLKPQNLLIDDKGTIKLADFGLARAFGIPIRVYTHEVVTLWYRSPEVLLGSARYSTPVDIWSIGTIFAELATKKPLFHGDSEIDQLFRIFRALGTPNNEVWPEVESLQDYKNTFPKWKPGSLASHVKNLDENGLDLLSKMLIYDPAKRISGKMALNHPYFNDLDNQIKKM
T2 sequence (P14635 whole entry, looked up): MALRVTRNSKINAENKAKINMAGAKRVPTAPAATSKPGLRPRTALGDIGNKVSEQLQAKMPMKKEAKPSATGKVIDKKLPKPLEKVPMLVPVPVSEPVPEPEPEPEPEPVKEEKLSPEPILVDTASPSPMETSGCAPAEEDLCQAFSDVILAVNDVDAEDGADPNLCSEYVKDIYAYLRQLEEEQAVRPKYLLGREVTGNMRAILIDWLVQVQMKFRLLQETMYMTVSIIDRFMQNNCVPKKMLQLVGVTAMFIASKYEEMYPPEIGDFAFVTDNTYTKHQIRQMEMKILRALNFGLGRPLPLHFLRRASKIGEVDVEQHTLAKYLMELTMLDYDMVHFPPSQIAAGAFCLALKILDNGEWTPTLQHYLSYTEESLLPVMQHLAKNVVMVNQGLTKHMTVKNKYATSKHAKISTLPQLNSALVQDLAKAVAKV

[19] = target: Calcium/calmodulin-dependent protein kinase type 1 (Homo sapiens) (UniProt Q14012); assay: Inhibition of human CaMK1 assessed as residual activity at 1 uM relative to control
Sequence of Calcium/calmodulin-dependent protein kinase type 1 (Homo sapiens) (Q14012 whole entry, looked up): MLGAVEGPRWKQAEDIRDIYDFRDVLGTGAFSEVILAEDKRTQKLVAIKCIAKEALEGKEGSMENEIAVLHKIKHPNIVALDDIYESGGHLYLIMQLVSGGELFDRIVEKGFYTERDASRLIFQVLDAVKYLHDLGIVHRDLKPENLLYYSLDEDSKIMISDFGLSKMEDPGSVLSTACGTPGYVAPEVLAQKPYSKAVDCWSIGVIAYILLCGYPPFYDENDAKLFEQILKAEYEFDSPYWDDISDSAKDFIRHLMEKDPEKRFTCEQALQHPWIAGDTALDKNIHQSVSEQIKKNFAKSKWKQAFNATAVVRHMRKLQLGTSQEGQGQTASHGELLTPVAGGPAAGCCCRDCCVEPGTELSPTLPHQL

[20] = target: Tyrosine-protein kinase Blk (Mus musculus) (UniProt P16277); assay: Inhibition of mouse Blk assessed as residual activity at 1 uM relative to control
Sequence of Tyrosine-protein kinase Blk (Mus musculus) (P16277 whole entry): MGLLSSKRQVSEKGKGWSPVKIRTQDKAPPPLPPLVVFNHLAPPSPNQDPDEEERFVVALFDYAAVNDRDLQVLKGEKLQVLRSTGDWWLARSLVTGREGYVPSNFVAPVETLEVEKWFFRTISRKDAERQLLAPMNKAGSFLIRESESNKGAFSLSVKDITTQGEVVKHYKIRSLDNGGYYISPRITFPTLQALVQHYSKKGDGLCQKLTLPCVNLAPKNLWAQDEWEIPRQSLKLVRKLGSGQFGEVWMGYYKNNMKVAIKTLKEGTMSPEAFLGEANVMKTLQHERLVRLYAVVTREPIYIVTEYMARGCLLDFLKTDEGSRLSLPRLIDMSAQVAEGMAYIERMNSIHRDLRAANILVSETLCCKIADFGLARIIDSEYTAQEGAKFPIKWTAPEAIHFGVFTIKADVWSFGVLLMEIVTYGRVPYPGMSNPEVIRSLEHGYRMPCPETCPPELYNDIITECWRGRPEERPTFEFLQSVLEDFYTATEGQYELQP

[21] = target: T1, Aurora kinase A (Homo sapiens); assay: Inhibition of human Aurora-A assessed as residual activity at 1 uM relative to control
[22] = target: T2, Cyclin-dependent kinase 1/cyclin B1 (Homo sapiens); assay: Inhibition of CDK1/CycB1 (unknown origin) assessed as residual activity at 10 uM relative to control; format: protein-complex assay

O=C1Nc2ncccc2/C1=C1/Nc2ncccc2C1=O
Activity [1]: 85%
Activity [2]: 85%
GI50 (IGROV-1): 577 nM
GI50 (SK-MEL-28): 2830 nM
GI50 (MDA-MB-435): 198 nM
GI50 (SNB-75): 1580 nM
GI50 (SW-620): 1410 nM
GI50 (NCI-H23): 376 nM
Activity [3]: 32%
Activity [4]: 114%
GI50 (SR): 2730 nM
Activity [5]: 92%
Activity [6]: 101%
Activity [7]: 53%
Activity [8]: 61%
Activity [9]: 109%
Activity [10]: 113%
Activity [11]: 103%
Activity [12]: 120%
Activity [13]: 89%
Activity [14]: 86%
Activity [15]: 68%
Activity [16]: 120%
Activity [17]: 100%
Activity [18]: 101%
Activity [19]: 120%
Activity [20]: 113%
Activity [21]: 60%
Activity [22]: 89%
